Columns and labels:
[1] = system: Plasma; assay: Anticoagulant activity in human plasma assessed as activated partial thromboplastin time; format: functional
Summary of the method: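 Pooled normal human plasma spiked with compound in PBS at 0.1 mg/mL (methods give a 0–100 μg/mL range); APTT elevation measured. Normal range 26–36 s. Values are means of two determinations.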

[2] = system: Plasma; assay: Anticoagulant activity in human plasma by heptest; format: functional
Summary of the method: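 Heptest clot assay. Plasma (centrifuged 1800g, 10 min, used within 30 min) incubated with compound 2 min at 37 °C. Factor Xa added, 2 min at 37 °C, then clotting started with Recalmix; read on a ball coagulometer. Normal range 13–20 s; means of two determinations.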

[3] = system: HUVEC; assay: Cytotoxicity against HUVEC; format: cell-based; settings: human
[4] = target: Fibroblast growth factor 2 (Homo sapiens, UniProt P09038); assay: Binding affinity to FGF2 by surface plasmon-based solution affinity assay
Summary of the method: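 Surface plasmon resonance solution affinity assay on heparin-coated CM4 chips. FGF-2 binding run in HBS-EP containing 300 mM NaCl. Kd is the mean of at least duplicate measurements ± SD.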

[5] = target: Fibroblast growth factor 1 (Homo sapiens, UniProt P05230); assay: Binding affinity to FGF1 by surface plasmon-based solution affinity assay
Summary of the method: (§1)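 Surface plasmon resonance solution affinity assay on heparin-coated CM4 chips. Buffer: HBS-EP (10 mM HEPES pH 7.4, 150 mM NaCl, 3.0 mM EDTA, 0.005% polysorbate 20). Kd is the mean of at least duplicate measurements ± SD.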

[6] = target: T1, Heparanase (Homo sapiens, UniProt Q9Y251); assay: Inhibition of human recombinant heparanase
T1 sequence (Q9Y251 whole entry): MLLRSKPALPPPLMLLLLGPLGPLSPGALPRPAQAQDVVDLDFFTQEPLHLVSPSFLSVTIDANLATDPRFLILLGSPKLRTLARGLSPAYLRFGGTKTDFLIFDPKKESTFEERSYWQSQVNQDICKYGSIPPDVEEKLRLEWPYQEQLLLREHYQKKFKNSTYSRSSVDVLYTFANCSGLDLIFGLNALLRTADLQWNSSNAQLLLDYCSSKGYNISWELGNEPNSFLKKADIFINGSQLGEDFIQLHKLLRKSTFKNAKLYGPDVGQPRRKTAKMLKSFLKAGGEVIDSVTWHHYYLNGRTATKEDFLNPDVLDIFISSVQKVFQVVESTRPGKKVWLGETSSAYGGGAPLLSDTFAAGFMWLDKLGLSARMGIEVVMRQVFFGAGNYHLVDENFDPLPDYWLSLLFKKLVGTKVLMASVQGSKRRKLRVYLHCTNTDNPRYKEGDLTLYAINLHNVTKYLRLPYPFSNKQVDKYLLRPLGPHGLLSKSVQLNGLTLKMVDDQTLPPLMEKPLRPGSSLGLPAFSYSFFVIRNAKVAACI
Summary of the method: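 Recombinant human heparanase assayed by ultrafiltration with 3H-labelled heparan sulfate as substrate (Km = 1.64 μM). Ki values with standard error were derived from inhibition response curves.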

[7] = target: T2, Vascular endothelial growth factor A, long form (Homo sapiens, UniProt P15692); assay: Binding affinity to VEGF by surface plasmon-based solution affinity assay; summary of the method: as §1
T2 sequence (P15692 whole entry): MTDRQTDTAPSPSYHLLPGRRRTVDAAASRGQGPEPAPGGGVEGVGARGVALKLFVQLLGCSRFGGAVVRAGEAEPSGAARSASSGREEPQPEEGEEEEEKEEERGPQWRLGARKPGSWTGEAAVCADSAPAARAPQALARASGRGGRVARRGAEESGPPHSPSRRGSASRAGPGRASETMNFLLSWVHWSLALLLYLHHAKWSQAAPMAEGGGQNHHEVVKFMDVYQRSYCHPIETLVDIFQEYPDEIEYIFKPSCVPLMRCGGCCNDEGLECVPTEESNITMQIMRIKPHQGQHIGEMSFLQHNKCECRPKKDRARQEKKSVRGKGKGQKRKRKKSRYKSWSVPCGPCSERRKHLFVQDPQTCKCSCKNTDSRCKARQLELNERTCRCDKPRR

Fibroblast growth factor 1, sequence (P05230 whole entry): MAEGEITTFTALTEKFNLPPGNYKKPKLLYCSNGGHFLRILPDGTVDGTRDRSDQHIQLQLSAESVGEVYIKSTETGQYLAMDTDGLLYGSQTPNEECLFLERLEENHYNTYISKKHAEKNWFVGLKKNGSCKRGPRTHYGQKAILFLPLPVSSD
Fibroblast growth factor 2, sequence (P09038 143-288 limits assumed): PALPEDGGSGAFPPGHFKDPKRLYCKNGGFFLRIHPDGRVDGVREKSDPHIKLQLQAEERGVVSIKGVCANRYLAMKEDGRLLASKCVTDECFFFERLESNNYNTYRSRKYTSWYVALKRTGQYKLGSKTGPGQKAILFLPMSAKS

| SMILES | Time [1] | Activity [2] | LC50 [3] | Kd [4] | Kd [5] | Ki [6] | Kd [7] |
| --- | --- | --- | --- | --- | --- | --- | --- |
| CCCCc1ccc(CO[C@H]2O[C@H](COS(=O)(=O)[O-])[C@@H](OS(=O)(=O)[O-])[C@H](OS(=O)(=O)[O-])[C@@H]2O[C@H]2O[C@H](COS(=O)(=O)[O-])[C@@H](OS(=O)(=O)[O-])[C@H](O[C@H]3O[C@H](COS(=O)(=O)[O-])[C@@H](OS(=O)(=O)[O-])[C@H](O[C@H]4O[C@H](COS(=O)(=O)[O-])[C@@H](OS(=O)(=O)[O-])[C@H](OS(=O)(=O)[O-])[C@@H]4OS(=O)(=O)[O-])[C@@H]3OS(=O)(=O)[O-])[C@@H]2OS(=O)(=O)[O-])cc1.[Na+].[Na+].[Na+].[Na+].[Na+].[Na+].[Na+].[Na+].[Na+].[Na+].[Na+].[Na+].[Na+] | 73.1 s | 49.8 s | > 100000 nM | 160 nM | 0.21 nM | 310 nM | 12 nM |
| CN(C)c1cccc2c(S(=O)(=O)NCCCCCCCCO[C@H]3O[C@H](COS(=O)(=O)[O-])[C@@H](OS(=O)(=O)[O-])[C@H](OS(=O)(=O)[O-])[C@@H]3O[C@H]3O[C@H](COS(=O)(=O)[O-])[C@@H](OS(=O)(=O)[O-])[C@H](O[C@H]4O[C@H](COS(=O)(=O)[O-])[C@@H](OS(=O)(=O)[O-])[C@H](O[C@H]5O[C@H](COS(=O)(=O)[O-])[C@@H](OS(=O)(=O)[O-])[C@H](OS(=O)(=O)[O-])[C@@H]5OS(=O)(=O)[O-])[C@@H]4OS(=O)(=O)[O-])[C@@H]3OS(=O)(=O)[O-])cccc12.[Na+].[Na+].[Na+].[Na+].[Na+].[Na+].[Na+].[Na+].[Na+].[Na+].[Na+].[Na+].[Na+] | – | – | > 100000 nM | 130 nM | 0.2 nM | 330 nM | 8.9 nM |
| O=S(=O)([O-])OC[C@H]1O[C@H](OCCCCCCCCn2cc(-c3cccc4ccccc34)nn2)[C@@H](O[C@H]2O[C@H](COS(=O)(=O)[O-])[C@@H](OS(=O)(=O)[O-])[C@H](O[C@H]3O[C@H](COS(=O)(=O)[O-])[C@@H](OS(=O)(=O)[O-])[C@H](O[C@H]4O[C@H](COS(=O)(=O)[O-])[C@@H](OS(=O)(=O)[O-])[C@H](O[C@H]5O[C@H](COS(=O)(=O)[O-])[C@@H](OS(=O)(=O)[O-])[C@H](OS(=O)(=O)[O-])[C@@H]5OS(=O)(=O)[O-])[C@@H]4OS(=O)(=O)[O-])[C@@H]3OS(=O)(=O)[O-])[C@@H]2OS(=O)(=O)[O-])[C@@H](OS(=O)(=O)[O-])[C@@H]1OS(=O)(=O)[O-].[Na+].[Na+].[Na+].[Na+].[Na+].[Na+].[Na+].[Na+].[Na+].[Na+].[Na+].[Na+].[Na+].[Na+].[Na+].[Na+] | 89 s | 20 s | > 100000 nM | 35 nM | 0.12 nM | 360 nM | 0.7 nM |
| CN(C)c1cccc2c(S(=O)(=O)NCCCO[C@H]3O[C@H](COS(=O)(=O)[O-])[C@@H](OS(=O)(=O)[O-])[C@H](OS(=O)(=O)[O-])[C@@H]3O[C@H]3O[C@H](COS(=O)(=O)[O-])[C@@H](OS(=O)(=O)[O-])[C@H](O[C@H]4O[C@H](COS(=O)(=O)[O-])[C@@H](OS(=O)(=O)[O-])[C@H](O[C@H]5O[C@H](COS(=O)(=O)[O-])[C@@H](OS(=O)(=O)[O-])[C@H](O[C@H]6O[C@H](COS(=O)(=O)[O-])[C@@H](OS(=O)(=O)[O-])[C@H](OS(=O)(=O)[O-])[C@@H]6OS(=O)(=O)[O-])[C@@H]5OS(=O)(=O)[O-])[C@@H]4OS(=O)(=O)[O-])[C@@H]3OS(=O)(=O)[O-])cccc12.[Na+].[Na+].[Na+].[Na+].[Na+].[Na+].[Na+].[Na+].[Na+].[Na+].[Na+].[Na+].[Na+].[Na+].[Na+].[Na+] | – | – | > 100000 nM | 86 nM | 0.79 nM | 570 nM | 12.2 nM |
| O=S(=O)([O-])OC[C@H]1O[C@H](OCCCn2cc(-c3ccccc3)nn2)[C@@H](O[C@H]2O[C@H](COS(=O)(=O)[O-])[C@@H](OS(=O)(=O)[O-])[C@H](O[C@H]3O[C@H](COS(=O)(=O)[O-])[C@@H](OS(=O)(=O)[O-])[C@H](O[C@H]4O[C@H](COS(=O)(=O)[O-])[C@@H](OS(=O)(=O)[O-])[C@H](O[C@H]5O[C@H](COS(=O)(=O)[O-])[C@@H](OS(=O)(=O)[O-])[C@H](OS(=O)(=O)[O-])[C@@H]5OS(=O)(=O)[O-])[C@@H]4OS(=O)(=O)[O-])[C@@H]3OS(=O)(=O)[O-])[C@@H]2OS(=O)(=O)[O-])[C@@H](OS(=O)(=O)[O-])[C@@H]1OS(=O)(=O)[O-].[Na+].[Na+].[Na+].[Na+].[Na+].[Na+].[Na+].[Na+].[Na+].[Na+].[Na+].[Na+].[Na+].[Na+].[Na+].[Na+] | – | – | > 100000 nM | 83 nM | 0.1 nM | 350 nM | 1.4 nM |
| O=S(=O)([O-])OC[C@H]1O[C@H](OCCCCCCCCCCCCn2cc(-c3ccccc3)nn2)[C@@H](O[C@H]2O[C@H](COS(=O)(=O)[O-])[C@@H](OS(=O)(=O)[O-])[C@H](O[C@H]3O[C@H](COS(=O)(=O)[O-])[C@@H](OS(=O)(=O)[O-])[C@H](O[C@H]4O[C@H](COS(=O)(=O)[O-])[C@@H](OS(=O)(=O)[O-])[C@H](O[C@H]5O[C@H](COS(=O)(=O)[O-])[C@@H](OS(=O)(=O)[O-])[C@H](OS(=O)(=O)[O-])[C@@H]5OS(=O)(=O)[O-])[C@@H]4OS(=O)(=O)[O-])[C@@H]3OS(=O)(=O)[O-])[C@@H]2OS(=O)(=O)[O-])[C@@H](OS(=O)(=O)[O-])[C@@H]1OS(=O)(=O)[O-].[Na+].[Na+].[Na+].[Na+].[Na+].[Na+].[Na+].[Na+].[Na+].[Na+].[Na+].[Na+].[Na+].[Na+].[Na+].[Na+] | – | – | > 100000 nM | 253 nM | 2.3 nM | 270 nM | 5.1 nM |
| O=S(=O)([O-])OC[C@H]1O[C@H](OCCCn2cc(-c3ccccc3)nn2)[C@@H](O[C@H]2O[C@H](COS(=O)(=O)[O-])[C@@H](OS(=O)(=O)[O-])[C@H](O[C@H]3O[C@H](COS(=O)(=O)[O-])[C@@H](OS(=O)(=O)[O-])[C@H](O[C@H]4O[C@H](COS(=O)(=O)[O-])[C@@H](OS(=O)(=O)[O-])[C@H](OS(=O)(=O)[O-])[C@@H]4OS(=O)(=O)[O-])[C@@H]3OS(=O)(=O)[O-])[C@@H]2OS(=O)(=O)[O-])[C@@H](OS(=O)(=O)[O-])[C@@H]1OS(=O)(=O)[O-].[Na+].[Na+].[Na+].[Na+].[Na+].[Na+].[Na+].[Na+].[Na+].[Na+].[Na+].[Na+].[Na+] | – | – | > 100000 nM | 550 nM | 0.36 nM | 610 nM | 25 nM |
| O=S(=O)([O-])OC[C@H]1O[C@H](OCCCCCCCCCCCCn2cc(-c3cccc4ccccc34)nn2)[C@@H](O[C@H]2O[C@H](COS(=O)(=O)[O-])[C@@H](OS(=O)(=O)[O-])[C@H](O[C@H]3O[C@H](COS(=O)(=O)[O-])[C@@H](OS(=O)(=O)[O-])[C@H](O[C@H]4O[C@H](COS(=O)(=O)[O-])[C@@H](OS(=O)(=O)[O-])[C@H](O[C@H]5O[C@H](COS(=O)(=O)[O-])[C@@H](OS(=O)(=O)[O-])[C@H](OS(=O)(=O)[O-])[C@@H]5OS(=O)(=O)[O-])[C@@H]4OS(=O)(=O)[O-])[C@@H]3OS(=O)(=O)[O-])[C@@H]2OS(=O)(=O)[O-])[C@@H](OS(=O)(=O)[O-])[C@@H]1OS(=O)(=O)[O-].[Na+].[Na+].[Na+].[Na+].[Na+].[Na+].[Na+].[Na+].[Na+].[Na+].[Na+].[Na+].[Na+].[Na+].[Na+].[Na+] | – | – | > 100000 nM | 73 nM | 0.19 nM | 270 nM | 0.79 nM |
